Measurements of several laboratories.
Lines come from different studies, so protocols differ.
Target: Mitogen-activated protein kinase 6 (MAPK6, Homo sapiens, UniProt Q16659)

CN(C(=O)c1ccccc1)c1cc(N(C)c2ccc3c(c2)CCc2ccc(C(=O)NCCN4CCOCC4)cc2C3=O)ccc1F  remaining binding (cell-free assay, competition with immobilised ligand; 1 µM): 100%
c1cncc(-c2cccc(Nc3nccc(NC4CCCCC4)n3)c2)c1  remaining binding (binding, competition with immobilised ligand; 10 µM): 100%
COc1cnc(Nc2cccc(S(N)(=O)=O)c2)nc1N1CCN(c2ccccc2)C(=O)C1  remaining binding (binding, competition with immobilised ligand; 1 µM): 100%
Cc1c[nH]c2nccc(Oc3c(F)cc(Nc4cc(Cl)nc(N)n4)cc3F)c12  remaining binding (cell-free assay, competition with immobilised ligand; 0.1 µM): 95%
O=C(c1ccc(Nc2ncc(Cl)c(-c3ccc(Cl)s3)n2)cc1)N1CCC(N2CCCC2)CC1  remaining binding (binding, competition with immobilised ligand; 1 µM): 0%
O=C(NCC1CCOCC1)c1n[nH]cc1NC(=O)c1c(F)cccc1F  remaining binding (binding, competition with immobilised ligand; 1 µM): 86%
COc1ccnn2ncc(-c3ccnc(N(C)C)n3)c12  remaining binding (binding; 1 µM): 85%
CC(=O)C1=C(C)N(c2cccc(C(F)(F)F)c2)C(=O)N[C@@H]1c1ccc(C#N)nc1  remaining binding (cell-free assay, competition with immobilised ligand; 1 µM): 75.8%
Cc1cnc(Nc2ccc(C(=O)N3CCC(N4CCCC4)CC3)cc2)nc1-c1cc2ccccc2s1  remaining binding (binding, competition with immobilised ligand; 1 µM): 0.1%
CN(C)c1nccc(-c2cnn3ncccc23)n1  remaining binding (binding; 1 µM): 100%
CN(C)c1ncnc(-c2ccc3nc(Nc4cc(CN5CCN(C(=O)CC(F)(F)F)CC5)ccn4)[nH]c3c2)c1Cl  remaining binding (cell-free assay, competition with immobilised ligand; 1 µM): 100%
CC1CCCN1c1nccc(-c2cnn3ncccc23)n1 (stereo not shown)  remaining binding (binding; 1 µM): 89%
CS(=O)(=O)N1CCCC(NC(=O)[C@H](CCC2CCCCC2)NC(=O)c2ccc(CNC(=O)c3cnc4ccccn34)cc2)C1 (stereo partly shown)  remaining binding (cell-free assay, competition with immobilised ligand; 0.1 µM): 96%
CN(c1nccc(-c2cnn3ncccc23)n1)C1CC1  remaining binding (binding; 1 µM): 87%
COc1ncc2cc3ccccc3nc2c1C#N  remaining binding (cell-free assay, competition with immobilised ligand; 5 µM): 90%
C[C@H]1CCN(c2nccc(-c3cnn4ncccc34)n2)C1  remaining binding (binding; 1 µM): 83%
O=C(c1ccc(Nc2ncc(Cl)c(-c3cc4ccccc4s3)n2)cc1)N1CCC(N2CCCC2)CC1  remaining binding (binding, competition with immobilised ligand; 1 µM): 0%
COc1cnc(Nc2cccc(S(N)(=O)=O)c2)nc1N1CCN(c2ccccc2)CC1  remaining binding (binding, competition with immobilised ligand; 1 µM): 100%
N[C@@H]1CCN(c2nccc(-c3cnn4ncccc34)n2)C1  remaining binding (binding; 1 µM): 100%
Nc1ncc2c(n1)-c1c([nH]c3ccc(C#CC4CC4)cc13)CCCC2  remaining binding (binding, competition with immobilised ligand; 1 µM): 100%
CN(C)c1nccc(-c2cnc3ncccn23)n1  remaining binding (binding; 1 µM): 93%
N#CC1(c2ccccn2)CCN(Cc2cc(C(=O)N3CCCC3)c(=O)n3ccccc23)CC1  remaining binding (cell-free assay, competition with immobilised ligand; 1 µM): 79%
